From PubChem BioAssay AID623962 (The Scripps Research Institute Molecular Screening Center, 2012)
“And” between values parts separate entries of the source, which are not always exact repeats. Identical values can stand only once. The source made the active and inactive calls.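 How the source made its calls: active means mean inhibition at 10 µM of 50% or more; inactive means mean inhibition at 10 µM below 50%.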

System: Huh-7.5 HCV Rluc replicon, luciferase luminescence, 72 h
Experiment: inhibition of HCV replicon replication, late-stage follow-up, orthogonal assay for HCV NS3 helicase inhibitor project, cell-based, luminescence, Renilla luciferase replicon (AID 623962)
Conditions: at 10 µM; hits give high values
How it was run: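 Dosing: one concentration, 10 µM in 0.5% DMSO / Assay system: Huh-7.5 HCV Renilla luciferase replicon cells / Benchmarks: DMSO-treated cells as uninhibited reference / Signal: Renilla luciferase luminescence of lysed cells / Schedule: cell attachment 4-5 h, then compound exposure 72 h, 37 °C, 5% CO2 / Read-out basis: % replication inhibition versus DMSO-treated cells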

Row | Compound | inhibition
1 | O=C(Nc1ccc(-c2nc3ccccc3[nH]2)cc1)c1ccc2ncsc2c1 | -7% (inactive)
2 | Cc1ccc2nc(-c3ccc4nc(-c5ccc(NC(=O)c6cccnc6)cc5)sc4c3)sc2c1S(=O)(=O)O | 51%
3 | Cc1ccc2nc(-c3ccc4nc(-c5ccc(NC(=O)c6cccc(C(F)(F)F)c6F)cc5)sc4c3)sc2c1S(=O)(=O)O | 48% (inactive)
4 | Cc1ccc2nc(-c3ccc4nc(-c5ccc(NC(=O)c6cccc(C(F)(F)F)c6)cc5)sc4c3)sc2c1S(=O)(=O)O | 41% (inactive)
5 | Cc1ccc2nc(-c3ccc(NC(=O)c4ccc(NC(=O)c5ccc(N)cc5)cc4)cc3)sc2c1S(=O)(=O)O | -42% (inactive)
6 | Cc1ccc2nc(-c3ccc4nc(-c5ccc(NC(=O)Nc6ccc(Cl)cc6)cc5)sc4c3)sc2c1S(=O)(=O)O | 35% (inactive)
7 | CN1CCN(Cc2cc(CN3CCN(C)CC3)c(O)c(=O)c(CN3CCN(C)CC3)c2)CC1 | 46% (inactive)
8 | Cc1ccc2nc(-c3ccc(NC(=O)c4ccc(C(F)(F)F)cc4)cc3)sc2c1S(=O)(=O)O | 11% (inactive)
9 | CCOc1ccc2c(NNC(=O)c3cnccn3)c3c(nc2c1)CCCC3 | 81%
10 | Cc1ccc2nc(-c3ccc4nc(-c5ccc(NS(=O)(=O)c6ccc(C(F)(F)F)cc6)cc5)sc4c3)sc2c1S(=O)(=O)O | -7% (inactive)
11 | Cc1ccc2nc(-c3ccc(NC(=O)c4ccc(NC(=O)Nc5ccccc5)cc4)cc3)sc2c1S(=O)(=O)O | -64% (inactive)
12 | Cc1ccc2nc(-c3ccc4nc(-c5ccc(NC(=O)c6ccc7ncoc7c6)cc5)sc4c3)sc2c1S(=O)(=O)O | 15% (inactive)
13 | Cc1cc2sc(-c3ccc(N)cc3)nc2cc1S(=O)(=O)O | 0% (inactive)
14 | Cc1ccc2nc(-c3ccc4nc(-c5ccc(NC(=O)c6cc(F)cc(C(F)(F)F)c6)cc5)sc4c3)sc2c1S(=O)(=O)O | 51%
15 | CC(=O)Nc1ccc(-c2nc3ccc(-c4nc5ccc(C)c(S(=O)(=O)O)c5s4)cc3s2)cc1 | 26% (inactive)
16 | Cc1ccc2nc(-c3ccc4nc(-c5ccc(NC(=O)c6ccc(CNC(=O)OCC7c8ccccc8-c8ccccc87)cc6)cc5)sc4c3)sc2c1S(=O)(=O)O | 48% (inactive)
17 | COc1cccc2c(=O)c3cc(Cl)cc(C(=O)Nc4cc(Cl)ccn4)c3[nH]c12 | 73%
18 | CCN(CC)c1ccc(-c2nc3ccc(-c4nc5ccc(C)c(S(=O)(=O)O)c5s4)cc3s2)cc1 | 0% (inactive)
19 | Cc1ccc2nc(-c3ccc4nc(-c5ccc(NC(=O)c6c(F)cccc6C(F)(F)F)cc5)sc4c3)sc2c1S(=O)(=O)O | 55%
20 | Cc1ccc2nc(-c3ccc4nc(-c5ccc(NC(=O)c6ccc(Cl)c(Cl)c6)cc5)sc4c3)sc2c1S(=O)(=O)O | 43% (inactive)
21 | Cc1ccc2nc(-c3ccc4nc(-c5ccc(NC(=O)c6cc(F)ccc6C(F)(F)F)cc5)sc4c3)sc2c1S(=O)(=O)O | 61%
22 | Cc1ccc2nc(-c3ccc4nc(-c5ccc(NC(=O)c6ccncc6)cc5)sc4c3)sc2c1S(=O)(=O)O | 59%
23 | Cc1ccc2nc(-c3ccc4nc(-c5ccc(NCc6ccccc6)cc5)sc4c3)sc2c1S(=O)(=O)O | -64% (inactive)
24 | Cc1ccc2nc(-c3ccc4nc(-c5ccc(NC(=O)c6ccc7nc(-c8ccc(N)cc8)sc7c6)cc5)sc4c3)sc2c1S(=O)(=O)O | 37% (inactive)

Row | Compound | inhibition
25 | Cc1ccc2nc(-c3ccc(NC(=O)c4ccc(NC(=S)Nc5ccccc5)cc4)cc3)sc2c1S(=O)(=O)O | -13% (inactive)
26 | Cc1ccc2nc(-c3ccc4nc(-c5ccc(NC(=O)c6cc(C(F)(F)F)cc(C(F)(F)F)c6)cc5)sc4c3)sc2c1S(=O)(=O)O | 60%
27 | Cc1ccc2nc(-c3ccc(NC(=O)c4ccc(NC(=O)c5ccc(C(F)(F)F)cc5)cc4)cc3)sc2c1S(=O)(=O)O | 4% (inactive)
28 | COc1ccc(S(=O)(=O)Nc2ccc(-c3nc4ccc(-c5nc6ccc(C)c(S(=O)(=O)O)c6s5)cc4s3)cc2)cc1 | 44% (inactive)
29 | Cc1ccc2nc(-c3ccc4nc(-c5ccc(NC(=O)Nc6ccc(C(F)(F)F)cc6)cc5)sc4c3)sc2c1S(=O)(=O)O | 7% (inactive)
30 | Cc1ccc2nc(-c3ccc(NC(=S)Nc4ccccc4Br)cc3)sc2c1 | 80%
31 | Cc1ccc2nc(-c3ccc4nc(NC(=O)c5ccc6ncoc6c5)sc4c3)sc2c1 | 90%
32 | Cc1ccc2nc(-c3ccc(NC(=O)c4ccc(NC(=O)c5ccc(NC(=O)OCC6c7ccccc7-c7ccccc76)cc5)cc4)cc3)sc2c1S(=O)(=O)O | -14% (inactive)
33 | Cc1ccc2nc(-c3ccc4nc(-c5ccc(NC(=O)c6cccc7ccccc67)cc5)sc4c3)sc2c1S(=O)(=O)O | -9% (inactive)
34 | Cc1ccc(NC(=O)Nc2ccc(-c3nc4ccc(-c5nc6ccc(C)c(S(=O)(=O)O)c6s5)cc4s3)cc2)cc1 | 43% (inactive)
35 | Cc1ccc2nc(-c3ccc4nc(-c5ccc(NC(=O)c6ccccc6C(F)(F)F)cc5)sc4c3)sc2c1S(=O)(=O)O | 0% (inactive)
36 | Cc1ccc2nc(-c3ccc4nc(-c5ccc(NC(=O)c6ccc(N)cc6)cc5)sc4c3)sc2c1S(=O)(=O)O | 33% (inactive)
37 | Cc1ccc2nc(-c3ccc4nc(-c5ccc(NC(=O)c6ccc(C(F)(F)F)cc6)cc5)sc4c3)sc2c1S(=O)(=O)O | 44% (inactive)
38 | Cc1ccc2nc(-c3ccc4nc(-c5ccc(NC(=O)c6ccc(Cl)cc6)cc5)sc4c3)sc2c1S(=O)(=O)O | 42% (inactive)
39 | Cc1ccc2nc(-c3ccc(NC(=O)c4ccc(N)cc4)cc3)sc2c1S(=O)(=O)O | 21% (inactive)
40 | Cc1ccc2nc(-c3ccc4nc(-c5ccc(NC(=O)c6ccc(F)cc6)cc5)sc4c3)sc2c1S(=O)(=O)O | 50%
41 | Cc1cc(C(O)(c2ccc(Nc3ccccc3)cc2)c2ccc(Nc3ccc(S(=O)(=O)O)cc3)cc2)ccc1N (stereo unspecified) | 23% (inactive)
42 | Cc1ccc2nc(-c3ccc4nc(-c5ccc6nc(-c7ccc(N)cc7)sc6c5)sc4c3)sc2c1S(=O)(=O)O | 59%
43 | COC(=O)c1ccc(C(=O)Nc2ccc(-c3nc4ccc(-c5nc6ccc(C)c(S(=O)(=O)O)c6s5)cc4s3)cc2)cc1 | 40% (inactive)
44 | Cc1ccc2nc(-c3ccc(N)cc3)sc2c1S(=O)(=O)O | 0% (inactive)
45 | Cc1ccc2nc(-c3ccc4nc(-c5ccc6nc(-c7ccc8nc(-c9ccc(N)cc9)sc8c7)sc6c5)sc4c3)sc2c1S(=O)(=O)O | 0% (inactive) and 45% (inactive)
46 | Cc1ccc2nc(-c3ccc4nc(-c5ccc(NC(=O)c6ccc(Br)cc6)cc5)sc4c3)sc2c1S(=O)(=O)O | 7% (inactive)
47 | Cc1ccc2nc(-c3ccc4nc(-c5ccc(NC(=O)c6ccccc6)cc5)sc4c3)sc2c1S(=O)(=O)O | 45% (inactive)
48 | O=C(Nc1nc2ccc(Br)cc2s1)c1ccc2ncsc2c1 | 25% (inactive)

Row | Compound | inhibition
49 | O=C(CCCCCCC(=O)Nc1ccc(-c2nc3ccccc3[nH]2)cc1)Nc1ccc(-c2nc3ccccc3[nH]2)cc1 | 96%
50 | Cc1ccc2nc(-c3ccc4nc(-c5ccc(NC(=O)c6ccc(N(C)C)cc6)cc5)sc4c3)sc2c1S(=O)(=O)O | 22% (inactive)
51 | CCN(CC)c1ccc(-c2nc3ccc(C)c(S(=O)(=O)O)c3s2)cc1 | 0% (inactive)
52 | Cc1ccc2nc(-c3ccc4nc(-c5ccc(NC(=O)Nc6ccc(F)cc6)cc5)sc4c3)sc2c1S(=O)(=O)O | 17% (inactive)
53 | CCOc1ccc2nc(NC(=O)c3ccc4ncsc4c3)sc2c1 | 99%
54 | COc1ccc2sc(NC(=O)c3ccc4ncsc4c3)nc2c1 | 60%
55 | Cc1ccc(C(=O)Nc2ccc(-c3nc4ccc(-c5nc6ccc(C)c(S(=O)(=O)O)c6s5)cc4s3)cc2)cc1 | 52%
56 | Cc1ccc2nc(-c3ccc4nc(-c5ccc(NC(=O)c6ccc(C(F)(F)F)c(F)c6)cc5)sc4c3)sc2c1S(=O)(=O)O | 48% (inactive)
57 | Cc1ccc2c(sc(-c3ccc4c(c3)sc(-c3ccc5c(c3)sc(-c3ccc(N(C)C)cc3)[n+]5C)[n+]4C)[n+]2C)c1S(=O)(=O)O (tested in a mixture with another compound) | -16% (inactive)
58 | Cc1ccc2nc(-c3ccc(NC(=O)c4ccc(NC(=O)c5ccccc5)cc4)cc3)sc2c1S(=O)(=O)O | 19% (inactive)
59 | Cc1ccc2nc(-c3ccc4nc(-c5ccc6nc(-c7ccc(N)cc7)sc6c5)sc4c3)sc2c1S(=O)(=O)O (tested in a mixture with another compound) | 0% (inactive)
60 | Cc1ccc2nc(-c3ccc4nc(-c5ccc(N(C)C(=O)c6ccc7ccccc7c6)cc5)sc4c3)sc2c1S(=O)(=O)O | 24% (inactive)
61 | CS(=O)(=O)c1ccc2nc(NC(=O)c3ccc4ncsc4c3)sc2c1 | 55%
62 | Cc1ccc2nc(-c3ccc(NC(=O)c4ccc(NC(=O)OCC5c6ccccc6-c6ccccc65)cc4)cc3)sc2c1S(=O)(=O)O | 31% (inactive)
63 | Cc1cc2sc(-c3ccc4nc(-c5ccc(N)cc5)sc4c3)nc2cc1S(=O)(=O)O | 28% (inactive)
64 | COc1ccc(NC(=O)Nc2ccc(-c3nc4ccc(-c5nc6ccc(C)c(S(=O)(=O)O)c6s5)cc4s3)cc2)cc1 | 21% (inactive)
65 | Cc1ccc2nc(-c3ccc4nc(-c5ccc(NC(=O)c6cc(C(F)(F)F)ccc6F)cc5)sc4c3)sc2c1S(=O)(=O)O | 39% (inactive)
66 | Cc1ccc2nc(-c3ccc4nc(-c5ccc(NC(=O)Nc6ccccc6)cc5)sc4c3)sc2c1S(=O)(=O)O | -18% (inactive)
67 | Cc1ccc2nc(-c3ccc4nc(-c5ccc(NC(=O)c6ccc7nc(-c8ccc(NC(=O)OCC9c%10ccccc%10-c%10ccccc%109)cc8)sc7c6)cc5)sc4c3)sc2c1S(=O)(=O)O | 42% (inactive) and 44% (inactive)
68 | Cc1ccc2nc(-c3ccc4nc(-c5ccc(NC(=O)c6ccc(NC(=O)OCC7c8ccccc8-c8ccccc87)cc6)cc5)sc4c3)sc2c1S(=O)(=O)O | 57%
69 | Cc1ccc2nc(-c3ccc4nc(-c5ccc(NC(=O)c6cccc(Cl)c6)cc5)sc4c3)sc2c1S(=O)(=O)O | 54%
70 | Cc1ccc2nc(-c3ccc4nc(-c5ccc(NC(=S)Nc6ccccc6)cc5)sc4c3)sc2c1S(=O)(=O)O | 9% (inactive)
71 | Cc1ccc2nc(-c3ccc(NC(=O)c4ccc(NS(=O)(=O)c5ccccc5)cc4)cc3)sc2c1S(=O)(=O)O | -73% (inactive)
